Source: ChEMBL document CHEMBL4266061, “Discovery of 4-Azaindole Inhibitors of TGFβRI as Immuno-oncology Agents” (ACS Med Chem Lett, 2018)

Columns and labels:
[1] = Metabolic stability in rat liver microsomes assessed as parent compound remaining; type: ADME, microsome
[2] = Fraction unbound in mouse plasma; type: ADME, cell-free
[3] = Tmax in Balb/C mouse at 10 mg/kg, po qd; type: ADME, organism-based; settings: in vivo
Summary of the method: (§1)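 Compound given orally to mice. Plasma levels were followed over time, and Cmax, Tmax and AUC0–24 were taken from the plasma concentration–time profile.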

[4] = Cmax in Balb/C mouse at 10 mg/kg, po qd; type: ADME, organism-based; parameters: dose 10 mg/kg, route oral; settings: in vivo; summary of the method: as §1
[5] = Fraction unbound in human plasma; type: ADME, cell-free
[6] = AUC (0 to 24 hrs) in Balb/C mouse at 10 mg/kg, po qd; type: ADME, organism-based; parameters: time < 24 hr, dose 10 mg/kg, route oral; settings: in vivo; summary of the method: as §1
Mus musculus = test: Toxicity in C57/BL6 mouse xenografted with mouse MC38 cells assessed as body weight loss at 25 to 50 mg/kg, po qd for 28 days measured twice weekly; type: organism-based; settings: in vivo, 672 h
Summary of the method: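 Nine C57/BL6 mice per group were injected subcutaneously with 1 × 10^6 MC38 cells. Tumors were measured on day 6, then mice were randomized. Compound was given orally every day for 28 days, alone or with anti-PD-1 antibody (IP every 4 days, three doses). Tumor volumes were measured twice weekly, and body weight loss (>5%) was monitored.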

[7] = Metabolic stability in human liver microsomes assessed as parent compound remaining; type: ADME, microsome
[8] = Fraction unbound in rat plasma; type: ADME, cell-free
[9] = Metabolic stability in mouse liver microsomes assessed as parent compound remaining; type: ADME, microsome
[10] = Tmax in Balb/C mouse at 50 mg/kg, po bid; type: ADME, organism-based; settings: in vivo; summary of the method: as §1
[11] = Cmax in Balb/C mouse at 50 mg/kg, po bid; type: ADME, organism-based; parameters: dose 50 mg/kg, route oral; settings: in vivo; summary of the method: as §1
[12] = AUC (0 to 24 hrs) in Balb/C mouse at 50 mg/kg, po bid; type: ADME, organism-based; parameters: time < 24 hr, dose 50 mg/kg, route oral; settings: in vivo; summary of the method: as §1

| Stability [1] [%] | fraction unbound [2] | Tmax [3] [h] | Cmax [4] [µM] | fraction unbound [5] | AUC at 24 h [6] [µM·h] | Stability [7] [%] | fraction unbound [8] | Stability [9] [%] | Tmax [10] [h] | Cmax [11] [µM] | AUC at 24 h [12] [µM·h] | Structure (SMILES) | Activity (Mus musculus) [%] |
| --- | --- | --- | --- | --- | --- | --- | --- | --- | --- | --- | --- | --- | --- |
| 89 | 0.12 | 1 | 5.3 | 0.24 | 19.5 | 96 | 0.25 | 74 |  |  |  | [2H]C([2H])([2H])Oc1ccc(-c2c(-c3ccnc(NC(C)=O)c3)[nH]c3cccnc23)nc1 | < 5 |
| 85 | 0.05 |  |  | 0.09 |  | 60 | 0.18 | 66 | 1 | 7.4 | 14.1 | CC(=O)Nc1cc(-c2[nH]c3cccnc3c2-c2cccc(C(F)F)n2)ccn1 |  |
